The nature of data set [1]: Selectivity index, ratio of CC50 for human THP1 cells to IC50 for promastigote stage of Leishmania infantum. It counts as functional, THP-1. The essentials: (§1)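 Selectivity index was calculated as CC50 in Vero (T. cruzi) or THP-1 (L. infantum) cells divided by parasite IC50. Both values came from 72 h mammalian-cell MTT assays and the parasite assays; SI ≥ 3 was defined as parasite-selective.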

The nature of data set [2]: Selectivity index, ratio of CC50 for African green monkey Vero cells to IC50 for epimastigote stage of Trypanosoma cruzi. The format is functional. In outline: as §1
Data set [3] relates to Trypanosoma cruzi. Put plainly: Antiparasitic activity against epimastigote stage of Trypanosoma cruzi infected in Vero cells assessed as parasite growth inhibition […] by hemocytometery. The format is functional, organism-based. The essentials:
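Exponential-phase T. cruzi Sylvio X10 epimastigotes (LIT medium with hiFCS) or L. (L.) infantum MHOM/BR/74/PP75 promastigotes (RPMI 1640, hemin, HEPES, 10% hiFCS) were exposed to threefold serial dilutions (0.3–300 µg/mL) for 72 h at 28 °C. Viable parasites were counted by hemocytometer with 0.25% eosin yellow. IC50 came from sigmoidal regression, given as mean ± SD.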

Data set [4] can be described thus: Cytotoxicity against human THP1 cells. It counts as cell-based. To be noted: THP-1 cells. The essentials: (§2)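 Vero monolayers or THP-1 cells (made adherent with 10 ng/mL PMA), in RPMI 1640 with 10% hiFCS, were exposed to compound (0.3–300 µg/mL) for 72 h at 37 °C, 5% CO2. Viability was measured by MTT, with formazan dissolved in DMSO and read at 580 nm. % cytotoxicity was calculated against untreated cells; CC50 came from sigmoidal regression, given as mean ± SD.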

Data set [5] relates to Leishmania infantum. Put plainly: Antiparasitic activity against amastigote stage of Leishmania infantum infected in THP1 cells assessed as parasite growth inhibition after 24 hrs by hemocytometery. It counts as functional, organism-based, THP-1. The conditions noted are these: Leishmania infantum, THP-1, 24 h; read-out: IC50. The essentials: (§3)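 Host cells were Vero for T. cruzi (infected with tissue-derived trypomastigotes) and THP-1 (PMA-transformed, 10 ng/mL) for L. (L.) infantum (infected with late-phase promastigotes), at 1:10 cell:parasite for 24 h. Serial dilutions were given as two doses, the second on day 3 with a medium change. Read-out was % infected cells on methanol-fixed, Giemsa-stained slides (300 cells). IC50 came from sigmoidal regression; experiments in duplicate, concentrations in triplicate.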

In data set [6] the test system is Leishmania infantum. Put plainly: Antiparasitic activity against promastigote stage of Leishmania infantum assessed as parasite growth inhibition after 72 hrs by hemocytometery.
Data set [7] is described as follows: Cytotoxicity against African green monkey Vero cells. To be noted: chlorocebus sabaeus. It counts as cell-based. The essentials: as §2
The test system of data set [8] is Trypanosoma cruzi. Put plainly: Antiparasitic activity against amastigote stage of Trypanosoma cruzi infected in Vero cells assessed as parasite growth inhibition after 24 hrs by hemocytometery. It counts as functional, organism-based. To be noted: Trypanosoma cruzi, Vero, 24 h; read-out: IC50. In outline:
as §3

A short description of data set [9]: Selectivity index, ratio of CC50 for African green monkey Vero cells to IC50 for amastigote stage of Trypanosoma cruzi. It counts as functional. In outline:
as §1

Experimental findings from ChEMBL document CHEMBL3352355, “Synthesis of novel polysubstituted (2SR,4RS)-2-heteroaryltetrahydro-1,4-epoxy-1-benzazepines and cis-2-heteroaryl-4-hydroxytetrahydro-1H-1-benzazepines as antiparasitic agents” (Eur J Med Chem, 2014) are described below.

As for `Fc1ccc2c(c1)C[C@@H]1C[C@@H](c3ccc(Br)s3)N2O1` (racemic), the “Selectivity Index” value in data set [1] is listed as greater than 40.6; in data set [2] it was greater than 8.5; in [9] it was greater than 5.4. Moreover, the IC50 (as a rule, the concentration that gives 50% inhibition) in the data set with Trypanosoma cruzi [3] is 34.7 µM; in the data set on Leishmania infantum [5] it was greater than 295 µM; in the data set on Leishmania infantum [6], 7.3 µM; in the data set with Trypanosoma cruzi [8] it was 54.6 µM. Moreover, the CC50 in data set [4] and in data set [7] was greater than 295 µM in each case.
Regarding `FC(F)(F)Oc1ccc2c(c1)C[C@@H]1C[C@@H](c3cccs3)N2O1` (racemic), the “Selectivity Index” value in [1] is listed as greater than 1.2; in data set [2], greater than 2.1; in [9], greater than 4.1. Also, the IC50 in the data set on Trypanosoma cruzi [3] is 143 µM; in the data set on Leishmania infantum [5], greater than 306 µM; with Leishmania infantum [6], 256 µM; in the data set with Trypanosoma cruzi [8] it was 73.9 µM. The CC50 in data set [4] and in data set [7] was greater than 306 µM each time.
As for `Cc1ccsc1[C@@H]1C[C@H]2Cc3cc(OC(F)(F)F)ccc3N1O2` (racemic), the “Selectivity Index” value in data set [1] is listed as greater than 153.9; in data set [2], 1.3; in data set [9], 0.3. For the same compound, the IC50 is 47.2 µM with Trypanosoma cruzi [3], greater than 293 µM with Leishmania infantum [5], 11.4 µM in the data set with Leishmania infantum [6] and 202 µM in the data set with Trypanosoma cruzi [8]. The half-maximal cytotoxic concentration (CC50) (as a rule, the concentration giving 50% cytotoxicity) was greater than 1760 µM in [4] and 61.7 µM in data set [7].
As to `Cc1ccc([C@@H]2C[C@H]3Cc4cc(Cl)ccc4N2O3)o1` (racemic), the “Selectivity Index” value in data set [1] was found to be 19.6; in [2], 25.1; in data set [9], 3.7. Also, the IC50 in the data set on Trypanosoma cruzi [3] is 46.2 µM; with Leishmania infantum [5], greater than 130 µM; in the data set with Leishmania infantum [6], 19.1 µM; in the data set on Trypanosoma cruzi [8] it was 312 µM. The CC50 in [4] worked out at 374 µM; in [7] it was 1160 µM.
For the compound `Fc1ccc2c(c1)C[C@@H]1C[C@@H](c3ccco3)N2O1` (racemic), the “Selectivity Index” value is reported as greater than 14.7 in [1], greater than 8.6 in [2] and greater than 5.8 in data set [9]. The IC50 in the data set on Trypanosoma cruzi [3] is 47.7 µM; with Leishmania infantum [5], greater than 136 µM; in the data set on Leishmania infantum [6], 83.2 µM; in the data set with Trypanosoma cruzi [8] it was 70.1 µM. Also, the CC50 in data set [4] is greater than 1220 µM; in data set [7], greater than 408 µM.
Turning to `O=[N+]([O-])c1ccc([C@@H]2C[C@H]3Cc4cc(F)ccc4N2O3)o1` (racemic), the “Selectivity Index” value came to 50.4 in data set [1], 14.2 in data set [2] and 1.5 in data set [9]. Also, the IC50 in the data set with Trypanosoma cruzi [3] is 29.7 µM; in the data set with Leishmania infantum [5], greater than 115 µM; with Leishmania infantum [6] it was 10.7 µM; in the data set on Trypanosoma cruzi [8] it was 284 µM. In addition, the CC50 was 539 µM in data set [4] and 422 µM in data set [7].
As for `Cc1ccc([C@@H]2C[C@H]3Cc4cc(OC(F)(F)F)ccc4N2O3)o1` (racemic), the entries for the “Selectivity Index” value in data set [1], in [2] and in [9] were 16.3, 4.6 and 2, respectively. For the same compound, the IC50 in the data set on Trypanosoma cruzi [3] was 89.2 µM; in the data set on Leishmania infantum [5] it was greater than 308 µM; in the data set with Leishmania infantum [6], 10.8 µM; in the data set on Trypanosoma cruzi [8], 212 µM. The CC50 came out at 176 µM in data set [4] and 414 µM in data set [7].
Take `Cc1ccc([C@@H]2C[C@H](O)Cc3ccccc3N2)s1` (relative stereo): the “Selectivity Index” value in [1] is 5.5; in data set [2], 41.9; in [9] it was 7.3. The IC50 was 22.8 µM in the data set with Trypanosoma cruzi [3], greater than 128 µM in the data set with Leishmania infantum [5], 111 µM with Leishmania infantum [6] and 131 µM with Trypanosoma cruzi [8]. The CC50 in data set [4] was 608 µM; in data set [7] it was 956 µM.
Regarding `Cc1ccsc1[C@@H]1C[C@H](O)Cc2cc(Cl)ccc2N1` (relative stereo), the entries for the “Selectivity Index” value in data set [1], in data set [2] and in data set [9] were 2.5, 4.2 and 4.8, respectively. The IC50 in the data set with Trypanosoma cruzi [3] is 47.9 µM; in the data set with Leishmania infantum [5], greater than 341 µM; in the data set with Leishmania infantum [6] it was 72.9 µM; with Trypanosoma cruzi [8] it was 41.5 µM. Besides, the cytotoxic concentration (CC50) in data set [4] was 181 µM; in data set [7], 200 µM.
